Experimental data taken from ChEMBL document CHEMBL1150597, “Syntheses of two cytotoxic sinapyl alcohol derivatives and isolation of four new related compounds from Ligularia nelumbifolia” (J Nat Prod, 2002).

Experiments:
Format in all cases: functional, cell-based
[1] = system: KB; assay: Cytotoxicity against human KB cells after 72 hrs
Procedure, shortened: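 KB cells from the American Type Culture Collection; growth monitored after 72 h incubation with compound. IC50 taken as the drug concentration giving 50% growth inhibition.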

[2] = system: HL-60; assay: Cytotoxicity against human HL60 cells by SRB assay
[3] = system: A549; assay: Cytotoxicity against human A549 cells by SRB assay

COc1cc(/C=C/CO)cc(OC)c1OCc1ccccc1
IC50 [1]: 860 µM

COc1cc(/C=C/C=O)cc(OC)c1OCc1ccccc1
IC50 [1]: 640 µM

COc1cc(/C=C/CO)cc(OC)c1OCC=C(C)C
IC50 [1]: 7.8 µM

COc1cc(/C=C/C=O)cc(OC)c1OC/C=C(\C)CCC=C(C)C [NELUMAL A]
IC50 [2]: 12 µM
IC50 [1]: 2.6 µM
IC50 [3]: 22 µM

COc1cc(/C=C/CO)cc(OC)c1OC/C=C(\C)CCC=C(C)C [NELUMOL A]
IC50 [2]: 6.7 µM
IC50 [1]: 3 µM
IC50 [3]: 34 µM
